18 compounds from ChEMBL document CHEMBL1150111, “Natural products inhibiting Candida albicans secreted aspartic proteases from Lycopodium cernuum” (J Nat Prod, 2002) can be followed below.

Structures are written as SMILES. In brackets after ≈: the same amount, converted by molar mass. Activity calls are given as the source filed them. No cut-off for these calls is given here.

Test [1] deals with Candida albicans. Kind of test: (§1) Inhibition of Candida albicans secreted aspartic protease. The method in brief:
(§2)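 Candida albicans secreted aspartic protease (SAP) inhibition assay run by the earlier published method. Aspartic protease inhibitor pepstatin A served as positive control. Activity is reported as IC50 in µg/mL.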

Test [2] is described as follows: as §1. The essentials: as §2

As for `CC(=O)O[C@H]1CC[C@@]2(C)[C@@H](CC[C@@]3(C)C[C@@]4(O)[C@H](O)C[C@H]5C(C)(C)[C@H](OC(C)=O)CC[C@]5(C)[C@H]4CC[C@@H]32)[C@@]1(C)C(=O)O`, the outcome in test [1] was inactive.
`CC(C)CC(=O)N[C@H](C(=O)N[C@H](C(=O)N[C@@H](CC(C)C)[C@@H](O)CC(=O)N[C@@H](C)C(=O)N[C@@H](CC(C)C)[C@@H](O)CC(=O)O)C(C)C)C(C)C` [PEPSTATIN] yielded an IC50 in test [2] of 0.0015 µg/mL (≈ 0.00219 µM).
For `C[C@@]12CC[C@@H]3[C@](C)(CC[C@H](O)[C@]3(C)C(=O)O)[C@H]1CC[C@H]1C(=CC[C@@H]3[C@]1(C)CC[C@@H](O)[C@]3(C)CO)C2`, in test [1], the result was inactive.
Consider `CC(=O)O[C@H]1CC[C@@]2(C)[C@@H](CC[C@@]3(C)C[C@@]4(O)[C@H](CC[C@@H]32)[C@@]2(C)CC[C@@H](OC(C)=O)C(C)(C)[C@@H]2C[C@@H]4O)[C@@]1(C)C(=O)O`, for which the outcome in test [1] was inactive.
Same read-out and setting: the value for `CC(=O)O[C@H]1CC[C@@]2(C)[C@@H](CC[C@@]3(C)CC4=CC[C@H]5C(C)(C)[C@H](OC(C)=O)CC[C@]5(C)[C@H]4CC[C@@H]32)[C@@]1(C)C(=O)O` was “inactive”; that for `COC(=O)[C@@]1(C)[C@H](O)CC[C@@]2(C)[C@H]1CC[C@@]1(C)CC3=CC(=O)[C@@H]4[C@](C)(CC[C@@H](O)[C@]4(C)CO)[C@H]3CC[C@@H]12` was “inactive”; that for `CC1(C)[C@@H](O)CC[C@@]2(C)[C@H]1CC[C@@]1(C)CC3=CC[C@H]4C(C)(C)[C@@H](O)CC[C@]4(C)[C@H]3CC[C@@H]12` was “inactive”.
`O=C(/C=C/c1ccc(O)cc1)OC[C@H]1O[C@@H](Oc2ccc(-c3cc(=O)c4c(O)cc(O)cc4o3)cc2)[C@H](OC(=O)/C=C/c2ccc(O)cc2)[C@@H](O)[C@@H]1O` came in with an IC50 in test [2] of 8.5 µg/mL (≈ 11.7 µM).
For the compound `CC1(C)[C@H](O)CC[C@@]2(C)[C@H]1CC[C@]1(O)C[C@]3(C)CC[C@@H]4[C@](C)(CC[C@H](O)[C@]4(C)C(=O)O)[C@H]3CC[C@@H]12`, the outcome in test [1] was inactive.
On the same count and under the same terms, the value for `CC1(C)[C@@H](O)CC[C@@]2(C)[C@H]1CC[C@@]1(C)CC3=CC[C@H]4C(C)(C)[C@H](O)CC[C@]4(C)[C@H]3CC[C@@H]12` was “inactive”.
Regarding `COC(=O)[C@]1(C)[C@@H]2CC[C@@]3(C)CC4=CC(=O)[C@@H]5[C@](C)(CC[C@@H](O)[C@]5(C)CO)[C@H]4CC[C@@H]3[C@@]2(C)CC[C@@H]1O`, the outcome in test [1] was inactive.
Same read-out and setting: with `CC1(C)[C@H](O)CC[C@]2(C)[C@H]3CC[C@H]4[C@@](C)(CC[C@@H]5[C@]4(C)CC[C@@H](O)[C@]5(C)CO)CC3=CC(=O)[C@@H]12` the entry was “inactive”.
Take `C[C@@]12CC[C@@H]3[C@](C)(CC[C@H](O)[C@]3(C)C(=O)O)[C@H]1CC[C@@H]1[C@@]3(C)CC[C@@H](O)[C@](C)(CO)[C@@H]3C[C@H](O)[C@@]1(O)C2` [LYCERNUIC ACID C]: in test [2], the IC50 was found to be 20 µg/mL (≈ 38.3 µM).
`CC(=O)O[C@H]1CC[C@@]2(C)[C@@H](CC[C@@]3(C)C[C@@]4(O)CC[C@H]5C(C)(C)[C@H](OC(C)=O)CC[C@]5(C)[C@H]4CC[C@@H]32)[C@@]1(C)C(=O)O`: the outcome in test [1] was inactive.
The same measure, in the same setting: with `CC(=O)O[C@H]1CC[C@@]2(C)[C@@H](CC[C@@]3(C)CC4=C(CC[C@@H]32)[C@@]2(C)CC[C@@H](OC(C)=O)C(C)(C)[C@@H]2CC4)[C@@]1(C)C(=O)O` the entry was “inactive”.
Same read-out and setting: the value for `CC1(C)[C@H](O)CC[C@]2(C)[C@H]3CC[C@H]4[C@@](C)(CC[C@@H]5[C@]4(C)CC[C@H](O)[C@]5(C)C(=O)O)CC3=CC[C@@H]12` was “inactive”.
Still for that read-out and setting: with `CC1(C)[C@H](O)CC[C@]2(C)[C@H]3CC[C@H]4[C@@](C)(CC[C@@H]5[C@]4(C)CC[C@H](O)[C@]5(C)C(=O)O)C[C@]3(O)[C@@H](O)C[C@@H]12` the entry was “inactive”; with `CC(=O)OC[C@]1(C)[C@@H]2C[C@H](OC(C)=O)[C@@]3(O)C[C@]4(C)CC[C@@H]5[C@](C)(CC[C@H](OC(C)=O)[C@]5(C)C(=O)O)[C@H]4CC[C@@H]3[C@@]2(C)CC[C@H]1OC(C)=O`, “inactive”.

Broadly, the IC50 is the concentration needed to halve the response being measured. Low readings indicate greater potency, high ones weaker potency.
